We go through nine compounds from ChEMBL document CHEMBL1949525, “Boranophosphate isoster controls P2Y-receptor subtype selectivity and metabolic stability of dinucleoside polyphosphate analogues” (J Med Chem, 2012).

Data set [1] is described as follows: Stability of the compound assessed as human e-NPP1-mediated hydrolysis at pH 8.5 after 20 mins by HPLC analysis. Particulars: buffer, pH 8.5, 20 min. The class given is ADME. The procedure, abridged: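 Human NPP1 preparation preincubated 3 min at 37 °C in 1 mM CaCl2, 200 mM NaCl, 10 mM KCl, 100 mM Tris, pH 8.5. Started with 0.2 mM dinucleotide solution (added volume) and stopped after 20 min in ice-cold perchloric acid. Neutralised with KOH, then NMP formation followed by HPLC. Percent substrate hydrolysed is the mean of two experiments run in triplicate.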

Data set [2] is described as follows: Stability of the compound assessed as human e-NPP3-mediated compound hydrolysis by HPLC analysis. The class given is ADME.
A short description of data set [3]: Chemical stability of the compound at pH mimicking gastric juice acidity. The class given is physicochemical. Particulars: simulated gi fluid.
A short description of data set [4]: Chemical stability of the compound at physiological conditions. The class given is physicochemical.
For data set [5], the target named is P2Y purinoceptor 1 (Meleagris gallopavo) (UniProt P49652). The experiment in a line: Agonist activity at turkey P2Y purinoceptor 1 expressed in human 1321N1 cells assessed as increase in intracellular calcium concentration by spectrofluorimetry. The class given is functional, cell-based. On the technique in general: Calcium flux is commonly read through the fluorescence of an indicator in the cells.

In data set [6] the target is T1, P2Y purinoceptor 2 (Homo sapiens, UniProt P41231). As to the kind of experiment: Agonist activity at human P2Y purinoceptor 2 expressed in human 1321N1 cells assessed as increase in intracellular calcium concentration by spectrofluorimetry. It counts as functional, cell-based.
Data set [7] can be described thus: Selectivity ratio of EC50 for rat P2Y purinoceptor 6 receptor to EC50 for turkey P2Y purinoceptor 1 receptor. The method in brief: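 1321N1 astrocytoma cells lacking endogenous P2Y receptors, stably transfected with turkey P2Y1, human P2Y2, human P2Y4 or rat P2Y6, grown in DMEM with 5% FBS, penicillin/streptomycin and 500 µg/mL G-418. Fura-2-loaded cell suspensions were exposed at 37 °C in 10 mM Hepes-buffered saline, pH 7.4, with 1 mM CaCl2 and 1 mM MgCl2. Peak [Ca2+]i rise by dual-excitation spectrofluorometry across concentrations; EC50 from curve fits; three experiments on separate days per subtype.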

Data set [8] deals with P2Y purinoceptor 1 (Meleagris gallopavo) (UniProt P49652). As to the kind of experiment: Antagonist activity at turkey P2Y purinoceptor 1 expressed in human 1321N1 cells assessed as inhibition of 2-Sme-ADP-induced increase in intracellular calcium concentration by spectrofluorimetry. It counts as functional, cell-based. The method in brief: (§1)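 Fura-2-loaded 1321N1 transfectants (turkey P2Y1, human P2Y2/P2Y4, rat P2Y6) in Hepes-buffered saline, pH 7.4, at 37 °C. Analogues were tested against equimolar reference agonist: 2-MeS-ADP for P2Y1, UTP for P2Y2/4, UDP for P2Y6. Blockade of the [Ca2+]i rise was followed by dual-excitation spectrofluorometry.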

The target of data set [9] is T1, P2Y purinoceptor 2. The experiment in a line: Antagonist activity at human P2Y purinoceptor 2 expressed in human 1321N1 cells assessed as inhibition of UTP-induced increase in intracellular calcium concentration by spectrofluorimetry. The class given is functional, cell-based. The procedure, abridged:
as §1

For data set [10], the target named is P2Y purinoceptor 4 (Homo sapiens, UniProt P51582). The experiment in a line: Antagonist activity at human P2Y purinoceptor 4 expressed in human 1321N1 cells assessed as inhibition of UTP-induced increase in intracellular calcium concentration by spectrofluorimetry. It counts as functional, cell-based. The method in brief:
as §1

Data set [11] addresses P2Y purinoceptor 6 (Rattus norvegicus) (UniProt Q63371). As to the kind of experiment: Antagonist activity at rat P2Y purinoceptor 6 expressed in human 1321N1 cells assessed as inhibition of UDP-induced increase in intracellular calcium concentration by spectrofluorimetry. The class given is functional, cell-based. The method in brief: as §1
For data set [12] the target is unchanged. The experiment in a line: Agonist activity at rat P2Y purinoceptor 6 expressed in human 1321N1 cells assessed as increase in intracellular calcium concentration at 100 uM by spectrofluorimetry. The class given is functional, cell-based.
The target in data set [13] is P2Y purinoceptor 1 (Meleagris gallopavo) (UniProt P49652). As to the kind of experiment: Agonist activity at turkey P2Y purinoceptor 1 expressed in human 1321N1 cells assessed as increase in intracellular calcium concentration at 100 uM by spectrofluorimetry. It counts as functional, cell-based.
Data set [14] has as its target T1, P2Y purinoceptor 2. The experiment in a line: Agonist activity at human P2Y purinoceptor 2 expressed in human 1321N1 cells assessed as increase in intracellular calcium concentration at 100 uM by spectrofluorimetry. The class given is functional, cell-based.

Activity calls are given as the source filed them. The rule behind the calls is not given here.

T1 sequence (P41231 whole entry): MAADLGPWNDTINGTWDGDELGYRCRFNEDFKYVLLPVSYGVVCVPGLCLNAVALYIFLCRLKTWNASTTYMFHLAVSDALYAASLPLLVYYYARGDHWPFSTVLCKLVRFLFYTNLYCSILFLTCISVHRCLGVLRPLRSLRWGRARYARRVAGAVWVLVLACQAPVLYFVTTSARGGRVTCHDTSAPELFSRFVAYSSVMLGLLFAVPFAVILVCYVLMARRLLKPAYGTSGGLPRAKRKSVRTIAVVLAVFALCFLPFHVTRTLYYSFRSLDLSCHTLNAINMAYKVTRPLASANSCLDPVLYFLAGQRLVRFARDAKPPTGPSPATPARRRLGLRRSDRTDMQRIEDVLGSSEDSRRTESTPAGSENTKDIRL
Chain of P2Y purinoceptor 4 (P51582 whole entry): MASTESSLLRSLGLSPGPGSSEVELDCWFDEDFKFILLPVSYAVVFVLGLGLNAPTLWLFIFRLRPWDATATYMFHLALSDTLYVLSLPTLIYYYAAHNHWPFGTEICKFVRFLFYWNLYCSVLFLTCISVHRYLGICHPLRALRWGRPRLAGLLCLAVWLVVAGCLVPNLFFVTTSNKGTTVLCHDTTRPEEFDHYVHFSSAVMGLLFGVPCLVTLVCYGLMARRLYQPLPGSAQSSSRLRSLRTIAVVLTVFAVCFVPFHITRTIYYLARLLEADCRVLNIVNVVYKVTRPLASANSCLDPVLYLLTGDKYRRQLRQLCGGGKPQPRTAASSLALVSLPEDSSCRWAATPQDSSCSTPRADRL
Chain of P2Y purinoceptor 1 (Meleagris gallopavo) (P49652 whole entry): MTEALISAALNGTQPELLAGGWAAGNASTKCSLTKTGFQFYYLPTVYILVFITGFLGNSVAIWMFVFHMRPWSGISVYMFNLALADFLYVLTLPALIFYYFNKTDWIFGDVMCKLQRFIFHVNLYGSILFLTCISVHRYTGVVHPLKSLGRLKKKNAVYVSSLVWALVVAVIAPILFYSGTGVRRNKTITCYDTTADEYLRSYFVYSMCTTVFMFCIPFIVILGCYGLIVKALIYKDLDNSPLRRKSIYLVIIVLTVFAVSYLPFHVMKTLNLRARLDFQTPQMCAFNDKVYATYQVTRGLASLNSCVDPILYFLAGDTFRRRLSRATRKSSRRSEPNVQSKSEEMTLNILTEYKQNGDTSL
Chain of P2Y purinoceptor 6 (Rattus norvegicus) (Q63371 whole entry): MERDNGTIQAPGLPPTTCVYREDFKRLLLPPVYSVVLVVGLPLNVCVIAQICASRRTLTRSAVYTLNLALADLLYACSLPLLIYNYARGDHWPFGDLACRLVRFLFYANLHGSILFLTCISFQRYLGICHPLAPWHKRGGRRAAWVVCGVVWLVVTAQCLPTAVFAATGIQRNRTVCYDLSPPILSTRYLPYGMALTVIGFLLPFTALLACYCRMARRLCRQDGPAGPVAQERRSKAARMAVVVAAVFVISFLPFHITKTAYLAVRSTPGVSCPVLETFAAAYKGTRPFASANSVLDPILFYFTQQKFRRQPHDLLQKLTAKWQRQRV

In the case of `BP(=O)(OP(=O)(O)OC[C@H]1O[C@@H](n2cnc3c(N)ncnc32)[C@H](O)[C@@H]1O)OP(=O)(O)OC[C@H]1O[C@@H](n2cnc3c(N)ncnc32)[C@H](O)[C@@H]1O.CCCCN(CCCC)CCCC.CCCCN(CCCC)CCCC.CCCCN(CCCC)CCCC`, the Stability result in data set [1], in data set [2], in data set [3] and in data set [4] was “Stable” each time.
As for `BP(=O)(OP(=O)(O)OP(=O)(O)OC[C@H]1O[C@@H](n2cnc3c(N)ncnc32)[C@H](O)[C@@H]1O)OP(=O)(O)OP(=O)(O)OC[C@H]1O[C@@H](n2cnc3c(N)ncnc32)[C@H](O)[C@@H]1O.CCCCN(CCCC)CCCC.CCCCN(CCCC)CCCC.CCCCN(CCCC)CCCC.CCCCN(CCCC)CCCC.CCCCN(CCCC)CCCC`, the Stability entry in data set [1] was “Unstable”; in data set [3] it was “Stable”; in [4], “Stable”. Further, the outcome in data set [5] was Active. Besides, the result in data set [6] was inactive.
Consider `BP(=O)(OP(=O)(O)OP(=O)(O)OC[C@H]1O[C@@H](n2ccc(=O)[nH]c2=O)[C@H](O)[C@@H]1O)OP(=O)(O)OP(=O)(O)OC[C@H]1O[C@@H](n2ccc(=O)[nH]c2=O)[C@H](O)[C@@H]1O.CCCCN(CCCC)CCCC.CCCCN(CCCC)CCCC.CCCCN(CCCC)CCCC.CCCCN(CCCC)CCCC.CCCCN(CCCC)CCCC`, for which the Stability entry in data set [1], in [3] and in data set [4] was “Stable” throughout. In addition, the outcome in data set [5] and in data set [6] was inactive.
On to `BP(=O)(OP(=O)(O)OC[C@H]1O[C@@H](n2cnc3c(N)ncnc32)[C@H](O)[C@@H]1O)OP(=O)(O)OP(=O)(O)OC[C@H]1O[C@@H](n2ccc(=O)[nH]c2=O)[C@H](O)[C@@H]1O.CCCCN(CCCC)CCCC.CCCCN(CCCC)CCCC.CCCCN(CCCC)CCCC.CCCCN(CCCC)CCCC` (mixture of isomers), for which the Ratio EC50 in [7] came to 42.
`BP(=O)(OP(=O)(O)OC[C@H]1O[C@@H](n2cnc3c(N)ncnc32)[C@H](O)[C@@H]1O)OP(=O)(O)OP(=O)(O)OC[C@H]1O[C@@H](n2cnc3c(N)ncnc32)[C@H](O)[C@@H]1O.CCCCN(CCCC)CCCC.CCCCN(CCCC)CCCC.CCCCN(CCCC)CCCC.CCCCN(CCCC)CCCC` (stereo in doubt; 6A): the outcome in data set [8], in data set [9], in [10] and in [11] was inactive. Further, the result in data set [12] was Active.
In the case of `BP(=O)(OP(=O)(O)OC[C@H]1O[C@@H](n2cnc3c(N)ncnc32)[C@H](O)[C@@H]1O)OP(=O)(O)OP(=O)(O)OC[C@H]1O[C@@H](n2cnc3c(N)ncnc32)[C@H](O)[C@@H]1O.CCCCN(CCCC)CCCC.CCCCN(CCCC)CCCC.CCCCN(CCCC)CCCC.CCCCN(CCCC)CCCC` (stereo in doubt; 6B), the outcome in data set [8], in data set [9], in [10] and in [11] was inactive. Moreover, the result in data set [12] was Active.
Turning to `BP(=O)(OP(=O)(O)OC[C@H]1O[C@@H](n2ccc(=O)[nH]c2=O)[C@H](O)[C@@H]1O)OP(=O)(O)OP(=O)(O)OC[C@H]1O[C@@H](n2ccc(=O)[nH]c2=O)[C@H](O)[C@@H]1O.CCCCN(CCCC)CCCC.CCCCN(CCCC)CCCC.CCCCN(CCCC)CCCC.CCCCN(CCCC)CCCC` (stereo in doubt; 7A), the result in data set [8], in [9], in [10] and in data set [11] was inactive. For the same compound, the outcome in data set [13] and in [14] was Active.
As to `BP(=O)(OP(=O)(O)OC[C@H]1O[C@@H](n2ccc(=O)[nH]c2=O)[C@H](O)[C@@H]1O)OP(=O)(O)OP(=O)(O)OC[C@H]1O[C@@H](n2cnc3c(N)ncnc32)[C@H](O)[C@@H]1O.CCCCN(CCCC)CCCC.CCCCN(CCCC)CCCC.CCCCN(CCCC)CCCC.CCCCN(CCCC)CCCC` (stereo in doubt; 9A), the result in [8], in data set [9], in [10] and in data set [11] was inactive. For the same compound, the outcome in data set [14] was Active.
Regarding `BP(=O)(OC[C@H]1O[C@@H](n2ccc(=O)[nH]c2=O)[C@H](O)[C@@H]1O)OP(=O)(O)OP(=O)(O)OP(=O)(O)OC[C@H]1O[C@@H](n2ccc(=O)[nH]c2=O)[C@H](O)[C@@H]1O.CCCCN(CCCC)CCCC.CCCCN(CCCC)CCCC.CCCCN(CCCC)CCCC.CCCCN(CCCC)CCCC` (stereo in doubt; 13A), the result in data set [8], in [9], in [10] and in [11] was inactive. Moreover, in data set [14], the result was Active.
